This is a sample that favours compounds with a hit; in the whole collection about 1.2% have one here.
CRFR2-BP antag: blocks CRF-induced signaling of the CRF-BP/CRF-R2 complex | HEK293 CRF-R2/CRF-BP, CRF-induced calcium fluorescence | inhibition, % at 11.8 µM | hit rate 0.59% among 350,000 | AID 588475;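 active = inhibition of the ligand-induced calcium signal above about 50% at the single tested concentration, limit read from the data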
Tn6 DDE FP: DD(E)-Tn6 binding inhibition, primary FP screen; P02675; AID 720509; hit rate 0.21% among 370,000; Fibrin DD(E) TRITC-Tn6 fluorescence polarization displacement; inhibition, % at 8.3 µM;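 active = inhibition above a per-campaign cutoff: mean of compounds within control limits plus 3 SD, cut at about 15% in these data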
Target sequence (P02675 whole entry, looked up): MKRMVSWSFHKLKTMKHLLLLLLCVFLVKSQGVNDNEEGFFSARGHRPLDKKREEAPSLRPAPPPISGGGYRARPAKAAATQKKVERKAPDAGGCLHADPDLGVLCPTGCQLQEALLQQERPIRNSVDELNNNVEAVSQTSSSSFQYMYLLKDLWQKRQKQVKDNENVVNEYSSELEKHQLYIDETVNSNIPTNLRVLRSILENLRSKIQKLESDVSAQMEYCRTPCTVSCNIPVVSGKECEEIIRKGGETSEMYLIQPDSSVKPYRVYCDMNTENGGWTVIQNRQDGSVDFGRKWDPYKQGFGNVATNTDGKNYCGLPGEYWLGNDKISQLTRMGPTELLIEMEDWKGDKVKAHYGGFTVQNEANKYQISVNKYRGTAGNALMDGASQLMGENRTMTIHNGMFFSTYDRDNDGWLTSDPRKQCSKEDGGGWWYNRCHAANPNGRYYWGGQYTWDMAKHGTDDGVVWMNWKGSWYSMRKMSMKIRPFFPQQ
Tn7 DDE FP: disrupts Tn7 cyclic peptide binding to fibrin D-Dimer-E complex; P02675; FP displacement of FITC-Tn7 peptide from fibrin DD(E); 0% = median of compound wells per plate; inhibition, % at 8.3 µM; hit rate 0.13% among 370,000;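 active = inhibition above the mean of compounds falling within the control limits plus 3 SD of them, cut at about 14% in these data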
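Assay system: human fibrin DD(E) protein / Input: 2 µM fibrin DD(E) / Benchmarks: high control of 10 µM Aha-Tn7 peptide / Measured by: fluorescence polarization of the labelled Tn7 tracer / Medium: Tris buffer with calcium and detergent, pH 7.8 / Timing: 10 min compound pre-incubation, 3 h probe incubation at room temperature / Repeats: one replicate per compound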
CRFR2-BP ag: CRF-BP/CRF-R2 complex agonism; AID 588473; activation, % at 13.2 µM; HEK293 CRF-R2/CRF-BP, calcium dye fluorescence (FLIPR); percent of saturating CRF peptide response; hit rate 0.46% among 350,000;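 active = activation of at least 50%, plus an integration ratio under a set limit after plate pattern correction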
Tn6 DDE ctr: DD(E)-Tn6 binding inhibition, counter-screen | hit rate 2% among 680 | AID 720621 | inhibition, % at 8.3 µM | Fibrin DD(E), TRITC-Tn6 fluorescence polarization displacement; 0% = median of compound wells, not DMSO | shares compounds with Tn6 DDE FP;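 active = inhibition above the mean of test compounds lying between the control limits plus 3 SD of those, cut at about 14% in these data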
Tn6 DDE conf: confirmation of inhibitors of Tn6 binding to human fibrin DD(E); AID 720631; inhibition, % at 8.3 µM; FP displacement of TRITC-Tn6 peptide from DD(E); 0% = per-plate median of test wells; shares compounds with Tn6 DDE FP; hit rate 10% among 680;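 active = inhibition above the mean of compounds lying within the control limits plus 3 SD, cut at about 16% in these data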
Large screens that a line does not name were inactive (follow-up assays come after a bar, where shown).

CNc1ccc2nc3ccccc3[n+](C)c2c1	Tn6 DDE FP active | Tn6 DDE ctr inactive | Tn6 DDE conf 94
O=C(NCC1=C(c2ccc3ccccc3c2)C[C@@H]2CC[C@H]1N2Cc1ccco1)c1cccnc1	none
O=[N+]([O-])c1ccc(-c2ccccc2)c([As](=O)(O)O)c1	none
CCN1/C(=C/C=C/C2=[N+](CC)c3ccccc3C2(C)C)C(C)(C)c2ccccc21	Tn6 DDE FP active, CRFR2-BP ag 139 | Tn6 DDE ctr inactive | Tn6 DDE conf 93
CN(C)c1ccc(/C=C/C=C2/C(=O)NC(=O)N(c3ccccc3)C2=O)cc1	Tn6 DDE FP 23 | Tn6 DDE ctr inactive | Tn6 DDE conf 40
COc1ccc(-n2nc(C(=O)NCC(=O)N3CCC4(CC3)OCCO4)c3ccccc3c2=O)cc1OC	none
Cc1ccc2c(c1)[C@@H]1CN(C)CC[C@@H]1N2C(=O)Nc1cccc(C(F)(F)F)c1	Tn6 DDE FP 17 | Tn6 DDE ctr inactive | Tn6 DDE conf inactive
C[n+]1c2ccccc2nc2ccc(NCCO)cc21	Tn6 DDE FP active | Tn6 DDE ctr inactive | Tn6 DDE conf 122
C[N+]1=C(/C=C/Nc2ccccc2)C(C)(C)c2ccccc21	none
Cc1ccc2c(c1)C1CN(C)CCC1N2C(=O)Nc1cccc(C(F)(F)F)c1 (stereo not drawn)	none

Assay outcomes as filed in PubChem BioAssay.
